For assay [1], the target named is T1, Hemoglobin HbA (Homo sapiens) (UniProt P69905+P68871). The experiment in a line: Ability to right-shift the oxygen equilibrium curves (OECs) quantified by ability to increase in P50 at which Hb was 50% saturated with oxygen in the presence of the effector at the concentration of 5 mM. It is filed as functional. In a few lines: (§1)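 Human whole blood; DMSO stock 200 mM, final 5 mM effector, DMSO-only control. Duplicate samples equilibrated ~10 min at 37 °C in tonometers against gas mixtures of 2.95%, 5.85% and 8.75% O2 with 5.8% CO2, balance N2. pO2 and sO2 read on blood gas analyzer and co-oximeter. P50 and n50 from nonlinear regression; ΔP50 = P50 effector − P50 control.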
T1 sequence (P68871 2-147 partner limits assumed): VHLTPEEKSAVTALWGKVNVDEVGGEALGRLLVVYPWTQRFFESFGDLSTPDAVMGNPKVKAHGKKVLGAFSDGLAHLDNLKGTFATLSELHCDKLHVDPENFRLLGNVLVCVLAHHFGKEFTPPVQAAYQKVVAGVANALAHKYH
T1 sequence (P69905 2-142 limits assumed): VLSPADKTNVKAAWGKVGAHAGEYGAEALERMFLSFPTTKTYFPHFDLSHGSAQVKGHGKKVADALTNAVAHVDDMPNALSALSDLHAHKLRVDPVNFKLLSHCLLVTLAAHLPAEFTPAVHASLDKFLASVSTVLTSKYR

For assay [2], the target named is T1, Hemoglobin HbA (Homo sapiens). Nature of the assay: Oxygen pressure in mmHg at which Hb is 50% saturated with oxygen at 50-60 uM heme concentration and in the presence of 0.5 mM effector. The class given is functional.
The target is the same in assay [3]. The experiment in a line: The Hill coefficient at 50% saturation (n50) between 40 and 60% oxygen saturation (n50 control value with no effector present, 2.7). The class given is protein-complex assay.
Assay [4] shares this target. Nature of the assay: The difference in the partial pressure of oxygen at 50% saturated Hb. It is filed as functional. In a few lines:
as §1

Assay [5] has the same target. Nature of the assay: Ability to right-shift the oxygen equilibrium curves (OECs) quantified by ability to increase in P50 in whole blood analyses. The class given is functional, tissue-based. In a few lines:
as §1

Assay [6] shares this target. Nature of the assay: Ability to right-shift the oxygen equilibrium curves (OECs) quantified by ability to increase in P50 at which Hb was 50% saturated with oxygen in the […] of the effector at the concentration of 5 mM. The class given is functional. In a few lines: as §1
The target is the same in assay [7]. Nature of the assay: The Hill coefficient at 50% saturation (n50) in the presence of effector. The class given is protein-complex assay. In a few lines:
as §1

Assay [8] shares this target. Nature of the assay: Ratio of […] (P50 control value with no effector present 5.0 mmHg, in case of DMSO is 4.7 mmHg ). It is filed as functional.
Assay [9] has the same target. The experiment in a line: Ability to right-shift the oxygen equilibrium curves (OECs) quantified by ability to increase in P50 at which Hb was 50% saturated with oxygen in the […] of the effector. The class given is functional.

Take `Cc1cc(C)cc(NC(=O)Cc2ccc(OC3(C(=O)N[C@H](Cc4ccc5[nH]ccc5c4)C(=O)O)CCCC3)cc2)c1`: the P50e in assay [1] worked out at 49.9 mmHg; in [2], 37.1 mmHg; in assay [6], 47.5 mmHg. Also, the Hill coefficient (n50) in [3] is 2.1. In addition, the Delta P50 in assay [4] amounted to 20. In addition, the P50c in assay [5] was 28.7 mmHg. The n50e in assay [7] was determined as 2.1. Besides, in assay [8], the P50e / P50c was determined as 7.4.

Regarding `Cc1cc(C)cc(NC(=O)Cc2ccc(OC3(C(=O)N[C@@H](Cc4ccc5[nH]ccc5c4)C(=O)O)CCCC3)cc2)c1`, the results for the P50e in [9], in assay [1] and in [2] were 47.2 mmHg, 48.8 mmHg and 37 mmHg, respectively. The compound also yielded a Hill coefficient (n50) in assay [3] of 2.3. The compound further had a Delta P50 in assay [4] of 20.2. The P50c in assay [5] was found to be 27.9 mmHg. Also, the n50e in [7] is 2. For the same compound, the P50e / P50c in [8] amounted to 7.4.

Take `Cc1cc(C)cc(NC(=O)Cc2ccc(OC3(C(=O)N[C@@H](CCCCNC(=O)OCc4ccccc4)C(=O)O)CCCC3)cc2)c1`: the figures for the P50e in assay [9], in assay [1] and in assay [2] were 39.5 mmHg, 45 mmHg and 29.5 mmHg, respectively. In addition, the Hill coefficient (n50) in assay [3] was found to be 2.4. Moreover, the Delta P50 in assay [4] worked out at 14. Besides, in assay [5], the P50c stood at 28.3 mmHg. The n50e in assay [7] worked out at 2.1. Also, the P50e / P50c in assay [8] came to 5.9.

`Cc1cc(C)cc(NC(=O)Cc2ccc(OC3(C(=O)NCC(=O)O)CCCC3)cc2)c1`: the results for the P50e in [9], in assay [1] and in [2] were 50 mmHg, 52.6 mmHg and 12 mmHg, respectively. In assay [3], the Hill coefficient (n50) is 2.6. This compound also had a Delta P50 in assay [4] of 25.1. The P50c in [5] amounted to 26.2 mmHg. In assay [7], the n50e was determined as 2.1. Moreover, in [8], the P50e / P50c was 2.4.

Regarding `Cc1cc(C)cc(NC(=O)Cc2ccc(OC3(C(=O)N[C@@H](CC(C)C)C(=O)O)CCCC3)cc2)c1`, the P50e in assay [9] was determined as 70.6 mmHg; in assay [1], 71.3 mmHg; in assay [2] it was 21.3 mmHg. The Hill coefficient (n50) in assay [3] was determined as 2.7. The compound also gave a Delta P50 in assay [4] of 41.5. For the same compound, the P50c in assay [5] was 29.4 mmHg. Besides, the n50e in assay [7] stood at 1.8. Besides, the P50e / P50c in assay [8] worked out at 4.3.

For `Cc1cc(C)cc(NC(=O)Cc2ccc(OC3(C(=O)N[C@H](CSCc4ccccc4)C(=O)O)CCCC3)cc2)c1`, the results for the P50e in [9], in [1] and in assay [2] were 30.6 mmHg, 33.3 mmHg and 43 mmHg, respectively. In assay [3], this compound came in with a Hill coefficient (n50) of 2.1. For the same compound, in assay [4], the Delta P50 worked out at 7.2. Further, the P50c in assay [5] amounted to 24.8 mmHg. Besides, in [7], the n50e was found to be 2.3. The P50e / P50c in assay [8] came to 8.6.

For `Cc1cc(C)cc(NC(=O)Cc2ccc(OC3(C(=O)N[C@@H](C)C(=O)O)CCCC3)cc2)c1`, the figures for the P50e in [9], in assay [1] and in [2] were 42.8 mmHg, 46.2 mmHg and 10.5 mmHg, respectively. The same compound registered a Hill coefficient (n50) in [3] of 2.7. The Delta P50 in assay [4] was 17.6. The P50c in assay [5] was 26.8 mmHg. In addition, in assay [7], the n50e is 2.1. For the same compound, the P50e / P50c in assay [8] worked out at 2.1.

Turning to `Cc1cc(C)cc(NC(=O)Cc2ccc(OC3(C(=O)N[C@H](CCC(=O)O)C(=O)O)CCCC3)cc2)c1`, the values for the P50e in [9], in assay [1] and in assay [2] were 50.1 mmHg, 51.4 mmHg and 16.8 mmHg, respectively. The same compound displayed a Hill coefficient (n50) in assay [3] of 2.6. For the same compound, the Delta P50 in [4] turned out to be 22.5. The P50c in [5] amounted to 28.3 mmHg. For the same compound, the n50e in assay [7] was determined as 2. The P50e / P50c in assay [8] amounted to 3.4.

For the compound `Cc1cc(C)cc(NC(=O)Cc2ccc(OC3(C(=O)N[C@@H](Cc4ccccc4)C(=O)O)CCCC3)cc2)c1`, the P50e in [9] amounted to 64.1 mmHg; in assay [1], 67.5 mmHg; in [2], 12.4 mmHg. This compound also showed a Hill coefficient (n50) in [3] of 2.7. This compound also showed a Delta P50 in [4] of 38.4. Besides, the P50c in assay [5] is 27.4 mmHg. Besides, the n50e in assay [7] was 1.8. Besides, the P50e / P50c in assay [8] was found to be 2.6.

Values taken from ChEMBL document CHEMBL1135880, “Synthesis and X-ray studies of chiral allosteric modifiers of hemoglobin” (J Med Chem, 2002).
